In ChEMBL document CHEMBL1123359, “3,4-Dihydro-2-phenyl-2H-pyrano[2,3-b]pyridines with potent antirhinovirus activity” (1986):
Calls of active or inactive are those of the source. The calls are words filed in the database; no cut-off is given here.

Key:
Human rhinovirus 1A = assay: Concentration required to reduce Rhino virus type 1A induced plaque formation in HeLa cell culture to 50% of control; format: functional; conditions: read-out: ID50 (the source's name)
In short: (§1)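 HeLa monolayers were grown at 36 °C in Eagle's MEM with Earle's salts, 1% antibiotic and 7-10% heat-inactivated fetal calf serum, with serum cut to 1-2% for maintenance. Plaque reduction cultures were incubated 48-72 h at 33 °C. RV-1A was propagated in HeLa; RV-9 was ATCC VR489.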

Human rhinovirus sp. [1] = assay: Concentration required to reduce Rhino virus type 9 induced plaque formation in HeLa cell culture to 50% of control; format: functional; conditions: read-out: ID50 (the source's name); in short: as §1
Human rhinovirus sp. [2] = assay: Concentration required to reduce Rhino virus type 64 induced plaque formation in HeLa cell culture to 50% of control; format: functional; conditions: read-out: ID50 (the source's name); in short: as §1
HeLa [3] = assay: The cell growth inhibition ( CGI) concentration denotes the lowest concentration at which the effect on HeLa cell colony formation became apparent.; format: functional, Homo sapiens
In short: (§2)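 The assay scored effects of compound on the growth and morphology of HeLa cell colonies. HeLa stocks were kept in Eagle's MEM with Earle's salts, 1% antibiotic and 7-10% heat-inactivated fetal calf serum at 36 °C. The value is the lowest concentration at which a colony effect became apparent.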

HeLa [4] = assay: Concentration required to reduce Rhino virus type 64 induced plaque formation in HeLa cell culture to 50% of control; The highest concentration tested failed to provide 50% protection.; format: functional; conditions: Homo sapiens, read-out: ID50 (the source's name)
HeLa [5] = assay: Concentration required to reduce Rhino virus type 9 induced plaque formation in HeLa cell culture to 50% of control; The highest concentration tested failed to provide 50% protection.; format: functional; conditions: Homo sapiens, read-out: ID50 (the source's name)
In short: as §1, with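 “VR489. Plaque counts as % of compound-free control were plotted against log concentration, and the 50% point was found by linear regression.” for “VR489.”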

HeLa [6] = assay: Lowest concentration at which the effect on HeLa cell colony formation became apparent.; format: functional, Homo sapiens; in short: as §2
HeLa [7] = assay: Concentration required to reduce Rhino virus type 1A induced plaque formation in HeLa cell culture to 50% of control; The highest concentration tested failed to provide 50% protection.; format: functional; conditions: Homo sapiens, read-out: ID50 (the source's name)
In short: as §1, with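 “VR489. Plaque counts as % of compound-free control were plotted against log concentration, and the 50% point was found by linear regression.” for “VR489.”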

[8] = Activity against mengovirus.; No activity; format: functional
[9] = Activity against polio type 2; No activity; format: functional

Q: For CCCCSc1cnc2c(c1)CCC(c1ccc(Cl)c(Cl)c1)O2 (stereo unspecified), which IC50 (Human rhinovirus 1A) is on record?
A: The IC50 was 2.83 µM.

Q: And the IC50 (Human rhinovirus sp. [1])?
A: The IC50 was 6.3 µM.

Q: And the IC50 (Human rhinovirus sp. [2])?
A: Its IC50 is 1.39 µM.

Q: With Clc1ccc(C2C=Cc3cc(Br)cnc3O2)cc1Cl (stereo unspecified) as the compound, how does the CGI (HeLa [3]) read?
A: Its CGI is 14 µM.

Q: What about the IC50 (Human rhinovirus 1A) of the same compound?
A: The IC50 was 0.53 µM.

Q: And the IC50 (Human rhinovirus sp. [1])?
A: The IC50 was 0.11 µM.

Q: And the IC50 (Human rhinovirus sp. [2])?
A: The IC50 was 0.06 µM.

Q: What does the source list for Clc1ccc(C2CCc3cc(Br)cnc3O2)cc1 (stereo unspecified)?
A: IC50 (Human rhinovirus 1A): 0.03 µM; IC50 (Human rhinovirus sp. [1]): 0.03 µM; IC50 (Human rhinovirus sp. [2]): 0.03 µM

Q: With Brc1cnc2c(c1)C=CC(c1ccccc1)O2 (stereo unspecified) as the compound, how does the IC50 (Human rhinovirus 1A) read?
A: The IC50 was 1.49 µM.

Q: And the IC50 (HeLa [4])?
A: Its IC50 is > 3.47 µM.

Q: What about the IC50 (HeLa [5]) of the same compound?
A: The IC50 was > 3.47 µM.

Q: Which results are given for Clc1cnc2c(c1)CCC(c1ccc(Cl)c(Cl)c1)O2 (stereo unspecified)?
A: CGI (HeLa [6]): 16 µM; IC50 (Human rhinovirus 1A): 0.06 µM; IC50 (Human rhinovirus sp. [1]): 0.29 µM; IC50 (Human rhinovirus sp. [2]): 0.03 µM

Q: Which IC50 (Human rhinovirus sp. [1]) does the source give for Clc1ccc(C2=CCc3cc(Br)cnc3O2)cc1Cl here?
A: The IC50 was 0.59 µM.

Q: And the IC50 (HeLa [5])?
A: The IC50 was > 14 µM.

Q: What about the IC50 (Human rhinovirus sp. [2]) of the same compound?
A: The IC50 was 12.9 µM.

Q: Which results are given for Clc1ccc(C2CCc3cccnc3O2)cc1Cl (stereo unspecified)?
A: IC50 (Human rhinovirus 1A): 0.07 µM; IC50 (Human rhinovirus sp. [1]): 2.18 µM; IC50 (Human rhinovirus sp. [2]): 0.64 µM

Q: For CS(=O)(=O)c1cnc2c(c1)CCC(c1ccccc1)O2 (stereo unspecified), which IC50 (HeLa [7]) is on record?
A: Its IC50 is > 17 µM.

Q: Which results are given for Clc1ccc(C2CCc3cc(Cl)cnc3O2)cc1 (stereo unspecified)?
A: CGI (HeLa [6]): 35 µM; IC50 (Human rhinovirus 1A): 0.7 µM; IC50 (Human rhinovirus sp. [1]): 0.64 µM; IC50 (Human rhinovirus sp. [2]): 0.11 µM

Q: Which IC50 (Human rhinovirus 1A) does the source give for CC1(c2ccc(Cl)c(Cl)c2)CCc2cc(Cl)cnc2O1 (stereo unspecified) here?
A: Its IC50 is 1.09 µM.

Q: What about the IC50 (Human rhinovirus sp. [1]) of the same compound?
A: The IC50 was 0.58 µM.

Q: What about the IC50 (Human rhinovirus sp. [2]) of the same compound?
A: Its IC50 is 0.4 µM.

Q: For C[S+]([O-])c1cnc2c(c1)CCC(c1ccc(Cl)c(Cl)c1)O2 (stereo unspecified), which IC50 (Human rhinovirus 1A) is on record?
A: Its IC50 is 0.26 µM.

Q: What about the IC50 (Human rhinovirus sp. [1]) of the same compound?
A: The IC50 was 0.03 µM.

Q: What about the IC50 (Human rhinovirus sp. [2]) of the same compound?
A: Its IC50 is 0.009 µM.

Q: Which results are given for CSc1cnc2c(c1)CCC(c1ccc(Cl)c(Cl)c1)O2 (stereo unspecified)?
A: CGI (HeLa [3]): 15 µM; IC50 (Human rhinovirus 1A): 0.12 µM; IC50 (Human rhinovirus sp. [1]): 0.15 µM; IC50 (Human rhinovirus sp. [2]): 0.03 µM

Q: With Clc1ccc(C2C=Cc3cc(Cl)cnc3O2)cc1 (stereo unspecified) as the compound, how does the CGI (HeLa [3]) read?
A: Its CGI is 9 µM.

Q: What about the IC50 (Human rhinovirus 1A) of the same compound?
A: The IC50 was 0.18 µM.

Q: What about the IC50 (Human rhinovirus sp. [1]) of the same compound?
A: The IC50 was 2.3 µM.

Q: And the IC50 (Human rhinovirus sp. [2])?
A: The IC50 was 0.47 µM.

Q: For Brc1cnc2c(c1)CCC(c1ccccc1)O2 (stereo unspecified), which IC50 (Human rhinovirus 1A) is on record?
A: Its IC50 is 0.41 µM.

Q: And the IC50 (Human rhinovirus sp. [1])?
A: The IC50 was 4.76 µM.

Q: What about the IC50 (Human rhinovirus sp. [2]) of the same compound?
A: Its IC50 is 3.55 µM.

Q: What does the source list for Clc1ccc(C2CCc3cc(Br)cnc3O2)cc1Cl (stereo unspecified)?
A: CGI (HeLa [6]): 28 µM; IC50 (Human rhinovirus 1A): 0.03 µM; IC50 (Human rhinovirus sp. [1]): 0.22 µM; Activity [8]: inactive; Activity [9]: inactive; IC50 (Human rhinovirus sp. [2]): 0.06 µM

Q: Which CGI (HeLa [6]) does the source give for CS(=O)(=O)c1cnc2c(c1)CCC(c1ccc(Cl)c(Cl)c1)O2 (stereo unspecified) here?
A: Its CGI is 56 µM.

Q: And the IC50 (Human rhinovirus 1A)?
A: Its IC50 is 0.47 µM.

Q: And the IC50 (Human rhinovirus sp. [1])?
A: The IC50 was 0.14 µM.

Q: And the IC50 (Human rhinovirus sp. [2])?
A: Its IC50 is 0.01 µM.

Q: Which results are given for CS(=O)(=O)c1cnc2c(c1)CCC(c1ccc(Cl)cc1)O2 (stereo unspecified)?
A: IC50 (Human rhinovirus 1A): 1.42 µM; IC50 (Human rhinovirus sp. [1]): 1.42 µM; IC50 (Human rhinovirus sp. [2]): 0.25 µM

Q: Which IC50 (Human rhinovirus 1A) does the source give for Cc1ccc(C2CCc3cc(Br)cnc3O2)cc1 (stereo unspecified) here?
A: The IC50 was 0.07 µM.

Q: And the IC50 (Human rhinovirus sp. [1])?
A: The IC50 was 0.39 µM.

Q: And the IC50 (Human rhinovirus sp. [2])?
A: Its IC50 is 0.23 µM.
